Activity calls are given as the source filed them. The rule behind the calls is not given here.
Experiments:
[1] = Inhibition of PKAalpha (unknown origin) in presence of [gamma-33P]ATP; design: species or system Homo sapiens
[2] = biological target: Tyrosine-protein kinase BTK (Homo sapiens) (UniProt Q06187); assay: Inhibition of N-terminal His6-tagged recombinant full-length human BTK expressed in baculovirus infected Sf21 cells assessed as residual activity at 0.1 uM relative to control
[3] = biological target: Calcium/calmodulin-dependent protein kinase type II subunit delta (Homo sapiens) (UniProt Q13557); assay: Inhibition of recombinant full length human CaMKIIdelta assessed as residual activity at 0.1 uM relative to control
[4] = biological target: Serine/threonine-protein kinase Nek7 (Homo sapiens) (UniProt Q8TDX7); assay: Inhibition of N-terminal His6-tagged recombinant human NEK7 (2 to end residues) expressed in baculovirus infected Sf21 cells assessed as residual activity at 0.1 uM relative to control
[5] = biological target: Serine/threonine-protein kinase Nek11 (Homo sapiens) (UniProt Q8NG66); assay: Inhibition of 6His-tagged recombinant human full-length NEK11 expressed in baculovirus infected Sf21 cells assessed as residual activity at 0.1 uM relative to control
[6] = biological target: Cytoplasmic tyrosine-protein kinase BMX (Homo sapiens) (UniProt P51813); assay: Inhibition of recombinant human Bmx assessed as residual activity at 1 uM relative to control
[7] = biological target: Casein kinase I isoform gamma-3 (Homo sapiens) (UniProt Q9Y6M4); assay: Inhibition of N-terminal 6His-tagged recombinant human CK1gamma3 (1 to 330 residues) expressed in baculovirus infected Sf21 cells assessed as residual activity at 1 uM relative to control
[8] = biological target: Casein kinase I homolog 1 (Saccharomyces cerevisiae S288c) (UniProt P23291); assay: Inhibition of yeast CK1 assessed as residual activity at 1 uM relative to control
[9] = biological target: Maternal embryonic leucine zipper kinase (Homo sapiens) (UniProt Q14680); assay: Inhibition of N-terminal GST-tagged recombinant human MELK (1 to 340 residues) expressed in baculovirus infected Sf21 cells assessed as residual activity at 1 uM relative to control
[10] = biological target: Ribosomal protein S6 kinase alpha-2 (Homo sapiens) (UniProt Q15349); assay: Inhibition of N-terminal His6-tagged recombinant full-length human Rsk3 expressed in Sf21 cells assessed as residual activity at 1 uM relative to control
U-251 = assay: Antiproliferative activity against human U-251 cells assessed as inhibition of cell growth incubated for 72 hrs by cell-titer glo assay; type: functional, cell-based; settings: U-251, 72 h
Hs-578T = assay: Antiproliferative activity against human Hs-578T cells assessed as inhibition of cell growth incubated for 72 hrs by cell-titer glo assay; type: functional, cell-based
Outline: (§1)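 Cells seeded at 10,000–30,000/cm² (adherent) or 100,000/mL (nonadherent) in medium with 10% fetal calf serum; after 24 h, treated in duplicate with serial dilutions for 72 h. Viable cell number read by CellTiter-Glo luminescence; IC50 from sigmoidal fit; at least two independent experiments.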

MFM-223 = assay: Antiproliferative activity against human MFM-223 cells assessed as inhibition of cell growth incubated for 72 hrs by cell-titer glo assay; type: functional, cell-based; settings: MFM-223, 72 h
Outline: (§2)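 Cells from ATCC or ECACC, kept in supplier-recommended medium with 1% penicillin-streptomycin at 37°C, 5% CO₂. Seeded at 10,000–30,000/cm² (adherent) or 100,000/mL (nonadherent) in medium with 10% fetal calf serum. Dosed after 24 h in duplicate with serial dilutions. Viable cells read by CellTiter-Glo 72 h later. IC50 from sigmoidal fit. At least two independent experiments.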

[11] = Antiproliferative activity against human COLO 206F cells assessed as inhibition of cell growth incubated for 72 hrs by cell-titer glo assay; type: functional, cell-based
Outline: (§3)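 Cells seeded 10,000–30,000/cm² (adherent) or 100,000/mL (suspension) in medium with 10% fetal calf serum; after 24 h treated in duplicate with serial dilutions for 72 h. Viable cells read by CellTiter-Glo luminescence; IC50 from sigmoidal fit; at least two independent experiments.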

SW1417 = assay: Antiproliferative activity against human SW1417 cells assessed as inhibition of cell growth incubated for 72 hrs by cell-titer glo assay; type: functional, cell-based; settings: SW1417, 72 h
RPMI-8226 = assay: Antiproliferative activity against human RPMI-8226 cells assessed as inhibition of cell growth incubated for 72 hrs by cell-titer glo assay; type: functional, cell-based; settings: RPMI-8226, 72 h; outline: as §2
HEL = assay: Antiproliferative activity against human HEL cells assessed as inhibition of cell growth incubated for 72 hrs by cell-titer glo assay; type: functional, cell-based; outline: as §1
[12] = Antiproliferative activity against human M-07e cells assessed as inhibition of cell growth incubated for 72 hrs by cell-titer glo assay; type: functional, cell-based; outline: as §1
[13] = Antiproliferative activity against human AML-NS8 cells assessed as inhibition of cell growth incubated for 72 hrs by cell-titer glo assay; type: functional, cell-based; settings: AML-NS8, 72 h; outline: as §3
KARPAS-299 = assay: Antiproliferative activity against human KARPAS-299 cells assessed as inhibition of cell growth incubated for 72 hrs by cell-titer glo assay; type: functional, cell-based; settings: KARPAS-299, 72 h; outline: as §1
L-363 = assay: Antiproliferative activity against human L-363 cells assessed as inhibition of cell growth incubated for 72 hrs by cell-titer glo assay; type: functional, cell-based; settings: L-363, 72 h; outline: as §1
SET-2 = assay: Antiproliferative activity against human SET2 cells assessed as inhibition of cell growth incubated for 72 hrs by cell-titer glo assay; type: functional, cell-based; settings: SET-2, 72 h; outline: as §2
[14] = Volume of distribution at steady state in Beagle dog at 5 mg/kg, iv by LC-MS analysis; type: ADME, organism-based, Canis lupus familiaris; settings: in vivo, read-out: Vdss
[15] = Half-life in male cynomolgus monkey at 5 mg/kg, iv by LC-MS analysis; type: ADME, organism-based, Macaca fascicularis; settings: in vivo
[16] = Tmax in male cynomolgus monkey at 5 mg/kg, po by LC-MS analysis; type: ADME, organism-based, Macaca fascicularis; settings: in vivo
NHDF = assay: Induction of DNA damage in human NHDF cells assessed as H2AX phosphorylation at 0.5 to 1 uM incubated for 8 hrs followed by compound washout and measured after 24 to 48 hrs by Western blotting analysis; type: toxicity, cell-based; settings: dose 0.5-1 µM
[17] = Toxicity in nu/nu mouse xenografted with human HCT-116 cells assessed as body weight loss at 60 mg/kg, po administered for 8 days; type: organism-based; settings: in vivo, 192 h, time 8 day
A2780 [18] = assay: In vivo inhibition of PLK1 in human A2780 cells xenografted in nu/nu mouse assessed as decreased TCTP phosphorylation on Ser46 at 60 mg/kg, po administered for 6 to 12 hrs by immunohistochemistry analysis; type: functional, organism-based; settings: time lower 6.0 hrs, time upper […]
A2780 [19] = assay: Induction of mitosis in human A2780 cells xenografted in nu/nu mouse assessed as increased NPM phosphorylation on Thr199 at 60 mg/kg, po administered for 2 to 6 hrs by immunohistochemistry analysis; type: functional, organism-based; settings: time 2-6 hrs
[20] = Antitumor activity against human Acute myeloid leukemic cell xenografted in nu/nu mouse assessed as increase in median survival time at 120 mg/kg, po administered for 2 days and measured after 10 days in presence of cytarabine (reference value: 34 days); settings: time 2 day

Sequence of Serine/threonine-protein kinase Nek7 (Homo sapiens) (Q8TDX7 whole entry, looked up): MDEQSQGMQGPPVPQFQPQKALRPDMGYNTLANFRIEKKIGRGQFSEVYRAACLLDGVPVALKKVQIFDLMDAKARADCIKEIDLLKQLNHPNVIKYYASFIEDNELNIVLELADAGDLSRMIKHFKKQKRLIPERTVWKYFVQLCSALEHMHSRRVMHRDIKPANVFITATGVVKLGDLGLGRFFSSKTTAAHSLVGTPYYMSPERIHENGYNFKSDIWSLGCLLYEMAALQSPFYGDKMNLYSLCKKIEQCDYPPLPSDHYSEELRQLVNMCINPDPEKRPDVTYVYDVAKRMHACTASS
Sequence of Cytoplasmic tyrosine-protein kinase BMX (Homo sapiens) (P51813 whole entry, the tested form may be a part, canonical isoform): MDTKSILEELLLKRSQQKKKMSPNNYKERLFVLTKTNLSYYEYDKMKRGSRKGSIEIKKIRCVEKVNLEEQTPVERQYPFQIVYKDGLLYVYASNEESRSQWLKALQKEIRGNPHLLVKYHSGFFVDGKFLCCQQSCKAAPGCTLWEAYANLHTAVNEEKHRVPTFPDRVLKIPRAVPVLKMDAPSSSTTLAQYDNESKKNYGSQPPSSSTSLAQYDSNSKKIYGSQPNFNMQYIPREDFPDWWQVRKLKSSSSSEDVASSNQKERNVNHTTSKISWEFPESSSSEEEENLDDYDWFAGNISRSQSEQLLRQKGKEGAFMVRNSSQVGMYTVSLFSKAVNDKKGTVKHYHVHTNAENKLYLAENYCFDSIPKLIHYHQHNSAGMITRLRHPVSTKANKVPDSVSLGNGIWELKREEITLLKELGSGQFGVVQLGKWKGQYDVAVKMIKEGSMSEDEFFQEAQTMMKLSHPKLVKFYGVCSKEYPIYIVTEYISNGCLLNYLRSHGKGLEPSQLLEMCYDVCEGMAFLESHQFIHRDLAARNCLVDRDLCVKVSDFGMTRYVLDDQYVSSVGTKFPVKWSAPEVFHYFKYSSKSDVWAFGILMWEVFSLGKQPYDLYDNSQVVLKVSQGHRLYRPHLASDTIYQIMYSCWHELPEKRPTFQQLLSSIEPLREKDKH
Sequence of Tyrosine-protein kinase BTK (Homo sapiens) (Q06187 whole entry): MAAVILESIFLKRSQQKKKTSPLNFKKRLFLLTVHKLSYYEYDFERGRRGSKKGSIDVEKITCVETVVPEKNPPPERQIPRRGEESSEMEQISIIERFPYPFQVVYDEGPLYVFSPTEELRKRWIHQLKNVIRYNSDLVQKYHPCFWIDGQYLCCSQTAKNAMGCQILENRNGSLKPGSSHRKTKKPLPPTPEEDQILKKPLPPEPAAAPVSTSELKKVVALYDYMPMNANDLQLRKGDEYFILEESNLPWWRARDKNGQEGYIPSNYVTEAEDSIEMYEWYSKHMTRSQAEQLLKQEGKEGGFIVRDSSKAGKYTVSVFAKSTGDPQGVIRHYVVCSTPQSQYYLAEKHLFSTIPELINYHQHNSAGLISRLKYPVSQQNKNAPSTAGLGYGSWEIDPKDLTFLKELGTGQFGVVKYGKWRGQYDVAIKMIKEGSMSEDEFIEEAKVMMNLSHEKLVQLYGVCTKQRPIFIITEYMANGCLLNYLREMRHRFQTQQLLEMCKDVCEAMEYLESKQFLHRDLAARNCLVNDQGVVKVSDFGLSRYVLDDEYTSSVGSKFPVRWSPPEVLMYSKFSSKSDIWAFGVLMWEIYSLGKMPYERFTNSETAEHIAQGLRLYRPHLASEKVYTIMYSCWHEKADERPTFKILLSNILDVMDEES
Sequence of Maternal embryonic leucine zipper kinase (Homo sapiens) (Q14680 whole entry, looked up, the tested form may be a part): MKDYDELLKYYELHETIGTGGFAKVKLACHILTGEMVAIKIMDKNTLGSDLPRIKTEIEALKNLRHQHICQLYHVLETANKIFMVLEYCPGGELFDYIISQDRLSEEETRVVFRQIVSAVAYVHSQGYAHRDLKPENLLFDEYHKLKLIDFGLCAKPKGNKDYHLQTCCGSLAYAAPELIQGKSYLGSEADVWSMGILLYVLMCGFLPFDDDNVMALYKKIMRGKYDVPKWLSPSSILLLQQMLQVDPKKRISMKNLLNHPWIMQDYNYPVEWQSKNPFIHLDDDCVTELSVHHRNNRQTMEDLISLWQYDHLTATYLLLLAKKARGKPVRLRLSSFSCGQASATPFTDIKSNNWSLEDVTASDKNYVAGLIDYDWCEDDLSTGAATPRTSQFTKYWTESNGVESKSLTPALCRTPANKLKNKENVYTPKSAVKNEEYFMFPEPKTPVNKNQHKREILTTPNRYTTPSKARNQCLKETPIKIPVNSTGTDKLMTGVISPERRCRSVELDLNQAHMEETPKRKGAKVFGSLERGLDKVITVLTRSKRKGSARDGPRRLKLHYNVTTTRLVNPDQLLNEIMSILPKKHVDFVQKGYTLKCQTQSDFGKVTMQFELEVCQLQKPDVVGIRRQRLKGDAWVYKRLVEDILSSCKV
Sequence of Casein kinase I homolog 1 (Saccharomyces cerevisiae S288c) (P23291 whole entry, the tested form may be a part): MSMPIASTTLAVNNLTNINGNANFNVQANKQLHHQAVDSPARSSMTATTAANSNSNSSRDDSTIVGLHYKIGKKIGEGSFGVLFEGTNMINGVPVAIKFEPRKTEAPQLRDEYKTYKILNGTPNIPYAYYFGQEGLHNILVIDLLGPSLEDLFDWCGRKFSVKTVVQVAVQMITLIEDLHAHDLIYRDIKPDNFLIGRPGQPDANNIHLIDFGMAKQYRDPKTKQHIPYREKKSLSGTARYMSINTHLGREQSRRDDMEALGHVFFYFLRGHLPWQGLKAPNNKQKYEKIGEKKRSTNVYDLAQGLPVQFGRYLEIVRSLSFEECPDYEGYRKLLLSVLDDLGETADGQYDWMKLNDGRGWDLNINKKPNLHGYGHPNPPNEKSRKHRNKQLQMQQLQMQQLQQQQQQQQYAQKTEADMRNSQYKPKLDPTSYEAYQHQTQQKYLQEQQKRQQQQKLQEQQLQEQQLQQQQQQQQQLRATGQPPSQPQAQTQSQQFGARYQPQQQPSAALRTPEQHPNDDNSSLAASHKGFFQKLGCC
Sequence of Calcium/calmodulin-dependent protein kinase type II subunit delta (Homo sapiens) (Q13557 whole entry): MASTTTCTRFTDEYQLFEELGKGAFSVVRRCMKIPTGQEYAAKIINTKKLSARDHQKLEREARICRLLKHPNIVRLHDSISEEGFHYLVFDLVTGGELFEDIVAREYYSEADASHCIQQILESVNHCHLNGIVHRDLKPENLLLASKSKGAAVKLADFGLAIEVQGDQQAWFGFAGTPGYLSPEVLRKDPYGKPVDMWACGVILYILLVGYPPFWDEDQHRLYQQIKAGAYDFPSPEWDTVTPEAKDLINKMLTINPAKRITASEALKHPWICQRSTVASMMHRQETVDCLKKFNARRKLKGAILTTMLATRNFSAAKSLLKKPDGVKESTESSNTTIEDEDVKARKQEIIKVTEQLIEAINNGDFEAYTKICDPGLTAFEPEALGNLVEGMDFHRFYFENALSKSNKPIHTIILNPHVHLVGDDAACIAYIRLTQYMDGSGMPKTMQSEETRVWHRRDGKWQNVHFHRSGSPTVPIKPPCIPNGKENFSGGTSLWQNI
Sequence of Casein kinase I isoform gamma-3 (Homo sapiens) (Q9Y6M4 whole entry, looked up, the tested form may be a part, canonical isoform): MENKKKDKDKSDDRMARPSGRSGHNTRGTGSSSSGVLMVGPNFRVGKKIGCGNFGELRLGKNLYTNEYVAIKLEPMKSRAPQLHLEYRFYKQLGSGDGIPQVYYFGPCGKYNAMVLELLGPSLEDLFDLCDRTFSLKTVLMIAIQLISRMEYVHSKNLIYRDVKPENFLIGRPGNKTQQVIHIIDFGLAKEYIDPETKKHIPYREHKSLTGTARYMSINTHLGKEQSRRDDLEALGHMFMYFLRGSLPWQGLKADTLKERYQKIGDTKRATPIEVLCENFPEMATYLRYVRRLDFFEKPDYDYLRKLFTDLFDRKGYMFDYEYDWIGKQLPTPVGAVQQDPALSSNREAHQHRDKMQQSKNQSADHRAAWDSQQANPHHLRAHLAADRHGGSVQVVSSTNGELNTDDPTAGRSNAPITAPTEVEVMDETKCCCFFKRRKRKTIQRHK
Sequence of Serine/threonine-protein kinase Nek11 (Homo sapiens) (Q8NG66 whole entry): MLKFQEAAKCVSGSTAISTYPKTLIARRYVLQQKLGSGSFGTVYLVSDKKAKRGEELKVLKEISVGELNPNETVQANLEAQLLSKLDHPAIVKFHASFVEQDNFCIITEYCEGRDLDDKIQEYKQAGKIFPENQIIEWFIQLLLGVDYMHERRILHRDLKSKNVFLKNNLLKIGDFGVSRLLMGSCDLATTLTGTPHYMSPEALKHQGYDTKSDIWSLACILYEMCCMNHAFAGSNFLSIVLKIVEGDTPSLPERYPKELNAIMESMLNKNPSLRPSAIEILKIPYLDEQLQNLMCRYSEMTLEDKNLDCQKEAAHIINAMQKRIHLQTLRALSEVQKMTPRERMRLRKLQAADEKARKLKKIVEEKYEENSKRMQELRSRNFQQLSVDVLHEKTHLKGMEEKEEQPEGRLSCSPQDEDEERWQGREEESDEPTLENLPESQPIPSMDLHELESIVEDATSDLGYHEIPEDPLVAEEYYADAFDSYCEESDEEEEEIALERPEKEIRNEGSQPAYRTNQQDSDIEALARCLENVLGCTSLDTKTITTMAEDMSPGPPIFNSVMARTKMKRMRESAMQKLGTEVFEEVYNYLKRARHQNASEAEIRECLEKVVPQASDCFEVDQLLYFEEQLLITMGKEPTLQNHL

CN1CCN(c2ccc(OC(F)(F)F)c(Nc3ncc4c(n3)-c3c(c(C(N)=O)nn3CCO)CC4)c2)CC1 [ONVANSERTIB]
IC50 [1]: > 10000 nM
Activity [2]: 83%
Activity [3]: 88%
Activity [4]: 123%
Activity [5]: 114%
Activity [6]: 85%
Activity [7]: 39%
Activity [8]: 24%
Activity [9]: 71%
Activity [10]: 84%
IC50 (U-251): 190 nM
IC50 (Hs-578T): 251 nM
IC50 (MFM-223): 10 nM
IC50 [11]: 93 nM
IC50 (SW1417): 606 nM
IC50 (RPMI-8226): 128 nM
IC50 (HEL): 48 nM
IC50 [12]: 66 nM
IC50 [13]: 36 nM
IC50 (KARPAS-299): 53 nM
IC50 (L-363): 37 nM
IC50 (SET-2): 145 nM
Vd [14]: 9.5 L/kg
half-life [15]: 5 h
Tmax [16]: 2.7 h
Activity (NHDF): Non-Toxic
Activity [17]: Toxic
inhibition (A2780 [18]): Active
Activity (A2780 [19]): Active
Time [20]: 79 days
